NadD block: NadD (S. aureus) enzyme inhibition; inhibition, % at 20 µM; 360,000 compounds, 0.78% hits; purified NadD enzyme, colorimetric absorbance read-out; in the data active = inhibition above about 26%
SENP1 inh: inhibitors of human SENP1 SUMO protease catalytic domain | Q9P0U3 | inhibition, % at 10 µM | AID 624204 | 360,000 compounds, 0.21% hits | recombinant SENP1 catalytic domain, CyPet-SUMO1-YPet FRET cleavage;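 active = inhibition at least 30% at 10 µM, raw YFP signal under a set limit, fluorescence ratio 0.5 to 1.5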;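 note: 0% = enzyme with DMSO and 100% = no enzyme wells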
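Assay system: hSENP1 catalytic domain, recombinant. Amount: SENP1 enzyme, 20 pM final. Schedule: 50 min reaction, RT, dark. Technique: FRET, CFP and YFP emission. Control set: no-enzyme wells low, DMSO-plus-enzyme wells high control.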
Beta2AR agonist: activates human beta-2 adrenergic receptor causing internalization; P07550; Am2.2-beta2AR cells, FAP receptor internalization, flow cytometry; response, % (no concentration beside the values); 340,000 compounds, 0.43% hits; AID 504454;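 active = response above a set limit, near 3 SD of response in nonfluorescent compounds, cut at about 42% in these data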
ABHD5 PLIN5 PPI: inhibitors of human ABHD5-perilipin-5 interaction. inhibition, % at 4 µM. Q00G26+Q8WTS1. Split G. princeps luciferase complementation, luminescence, 4 h. 360,000 compounds, 0.78% hits. AID 602281;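 active = inhibition above the mean inhibition across every tested compound plus 3 SD, cut at about 22% in these data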;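 note: 0% = DMSO only wells and the 100% control is not disclosed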
Target sequence (Q00G26 whole entry, looked up): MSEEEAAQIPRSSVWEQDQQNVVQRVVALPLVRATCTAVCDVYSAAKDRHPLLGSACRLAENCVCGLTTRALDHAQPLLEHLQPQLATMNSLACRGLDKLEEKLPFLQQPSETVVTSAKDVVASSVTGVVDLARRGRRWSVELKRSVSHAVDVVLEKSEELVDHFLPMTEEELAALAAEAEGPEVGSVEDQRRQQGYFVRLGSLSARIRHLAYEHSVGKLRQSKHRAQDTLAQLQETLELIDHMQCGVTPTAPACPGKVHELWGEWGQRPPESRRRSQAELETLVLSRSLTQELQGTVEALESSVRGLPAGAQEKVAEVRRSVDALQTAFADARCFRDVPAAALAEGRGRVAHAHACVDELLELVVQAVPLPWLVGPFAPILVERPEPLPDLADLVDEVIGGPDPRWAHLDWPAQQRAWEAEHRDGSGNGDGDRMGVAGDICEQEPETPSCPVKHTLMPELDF
Target sequence (Q8WTS1 whole entry, looked up): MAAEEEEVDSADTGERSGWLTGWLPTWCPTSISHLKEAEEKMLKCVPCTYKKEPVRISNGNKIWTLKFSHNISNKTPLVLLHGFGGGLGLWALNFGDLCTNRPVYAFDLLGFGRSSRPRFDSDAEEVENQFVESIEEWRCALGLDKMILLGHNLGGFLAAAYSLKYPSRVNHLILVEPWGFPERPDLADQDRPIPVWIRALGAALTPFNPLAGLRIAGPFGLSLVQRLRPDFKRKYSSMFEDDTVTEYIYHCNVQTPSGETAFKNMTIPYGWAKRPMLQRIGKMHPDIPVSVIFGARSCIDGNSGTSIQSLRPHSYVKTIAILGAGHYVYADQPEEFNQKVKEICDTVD
GRK2 inh: inhibitors of human GRK2 displacing RNA aptamer; P25098; bead flow cytometry, FAM-aptamer displacement from GRK2; inhibition of aptamer binding, % at 10 µM; 330,000 compounds, 0.59% hits;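 active = inhibition of aptamer binding above 40%, roughly 3 SD of noise, on plates passing a quality check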;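 note: median bead fluorescence of bound FAM aptamer so fluorescent compounds give negative values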
GRK2 inh confirm: confirmation of human GRK2 inhibitors displacing RNA aptamer. 2,000 compounds, 4% hits. aptamer displacement, % at 10 µM. AID 504451. bead-bound GRK2, FAM-aptamer displacement, flow cytometry. shares compounds with GRK2 inh;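 active = aptamer displacement above 40%, near three times the noise of non-fluorescent compounds, on plates passing quality checks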;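 note: negative values mostly reflect intrinsic compound fluorescence rather than true enhancement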
Aptamer quench: fluorescent aptamer quenching in GRK2 counter-screen dose response. shares compounds with GRK2 inh. Fluorescent RNA aptamer beads, flow cytometry; hits give high values. fluorescence change (kMESF span), kMESF (test concentration not listed). 110 tested, under 10 active;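 active = compounds whose bead fluorescence drops by more than 37 kMESF across the dose range, marking them as dye quenchers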
Aptamer quench SP: aptamer fluorescence quenching in GRK2 counter-screen; AID 504580; Carboxyfluorescein RNA aptamer on beads, flow cytometry quenching; hits give low values; fluorescence response (% of DMSO), % at 10 µM; 2,000 tested, under 10 active; shares compounds with GRK2 inh;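 active = compounds that quench the bead-bound fluorescent RNA probe, cutting fluorescence to under half of the solvent control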;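 note: counterscreen run without GRK2 so only probe quenching by compound is measured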
GRK2 CP2: confirmation of human GRK2 inhibitors binding RNA aptamer site. bead-bound GRK2, FAM-aptamer displacement, flow cytometry. 360 tested, under 10 active. shares compounds with GRK2 inh. inhibition of aptamer binding, % at 10 µM;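 active = inhibition of aptamer binding above 40%, about triple the noise seen with nonglowing compounds, on plates passing quality control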;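 note: negative values mostly come from compounds that fluoresce themselves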
FAM quench CP2: counter-screen for GRK2 binding hits: quenchers of fluorescent RNA aptamer; shares compounds with GRK2 inh; carboxyfluorescein RNA aptamer beads, flow cytometry quenching; hits give low values; fluorescence response vs DMSO, % at 10 µM; 360 tested, under 10 active; AID 588494;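 active = response vs DMSO under 50%, meaning signal dropped by over half, treated as fluorescence quencher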;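 note: labelled aptamer on streptavidin beads without GRK2 as a quench counter-screen; 100% = bead fluorescence of DMSO wells and lower means quenching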
* = called active by the depositor; · = no result shown. Shown are actives, neighbours in structure and some others; about 2.5% of the full set was active somewhere.

SMILES	NadD block	SENP1 inh	Beta2AR agonist	ABHD5 PLIN5 PPI	GRK2 inh	GRK2 inh confirm	Aptamer quench SP	others
Nc1nc2sc3c(c2c(=O)s1)CCCC3	-7.2	0.1	-4.1	-15.6	0.0	·	·
O=Cc1cc2ccccc2nc1SCc1ccc(Cl)c(Cl)c1	2.0	0.9	17.1	-1.0	2.0	·	·
COc1ccc(CN(C)C(C)C(=O)Nc2ccc(S(=O)(=O)N3CCCCC3)cc2)cc1F (centres undefined)	-1.6	-1.9	7.6	-9.1	72.0*	-1.0	99.0
O=c1cc[nH]c2ccc(OC(F)(F)F)cc12	-4.1	1.9	-5.4	-6.9	86.0*	-1.5	99.7
O=C(O)C1CC=CCC1C(=O)Nc1ccc2c(c1)OCCO2 (centres undefined)	-1.1	1.1	-2.4	-6.7	24.0	·	·	GRK2 CP2=12.2;FAM quench CP2=99.0
C=CCN1C=CC(=O)[C@@H](OC(=O)Nc2ccc(Br)cc2)[C@H]1c1ccccc1Br	4.2	0.3	14.1	-3.4	·	·	·
CCOc1cc(N2CCOCC2)c(OCC)cc1NC(=O)c1ccc(F)c(S(=O)(=O)N2CCOCC2)c1	12.2	1.4	4.0	4.2	·	2.1	94.6
CN(C)CCNc1ccc2nnn3c4ccc(O)cc4c(=O)c1c23	10.5	-170.1	-2.5	-24.4	·	·	·
O=c1c(=Nc2ccccc2O)c(=O)c2ccccc12	6.1	-0.7	7.4	-36.3	70.0*	2.0	97.9
Cc1noc(C)c1C(=O)Nc1ccc(C#N)cc1	2.3	0.9	0.2	-3.6	2.0	·	·
O=C(NN1C(=O)/C(=C/C=C/c2ccco2)SC1=S)c1ccncc1	3.9	6.1	4.0	10.7	79.0*	12.3	100.6
Nc1c(C(=O)NCCc2ccccc2)nnn1Cc1ccc(Cl)cc1	-3.7	3.1	3.8	10.3	1.0	·	·
CC(C)C(C(=O)O)N1C(=O)/C(=C/C=C/c2ccco2)SC1=S (centres undefined)	45.8*	25.1	-0.9	-0.4	95.0*	55.0*	96.0	Aptamer quench=5.8
CC(C)c1nnc(NC(=O)CCS(=O)(=O)c2ccccc2)s1	2.0	1.0	-2.4	-0.2	0.0	-1.6	112.5
O=C(Cc1ccc(Br)cc1)OCC(=O)N1CCc2ccccc2C1	-8.8	2.7	2.9	0.5	46.0*	·	·	GRK2 CP2=-9.2;FAM quench CP2=103.0
Cc1ccc(CNC(=O)c2cccc(OCc3c(C)noc3C)c2)cc1	-2.3	3.1	0.0	1.8	1.0	-3.2	94.6
Cc1ccc(NC(=O)CN(C)c2ccc(S(=O)(=O)N3CCCC3)cn2)cc1	0.6	1.0	4.9	4.6	67.0*	-1.8	99.1
Cc1ccc2c(c1)c1nnc(SCC(=O)N3CCN(c4ccc(F)cc4)CC3)nc1n2CC(=O)O	4.7	-10.8	-4.3	-2.9	100.0*	·	·	GRK2 CP2=2.1;FAM quench CP2=99.0
O=C(CS(=O)(=O)c1cccc(C(F)(F)F)c1)Nc1ccccc1Cl	-6.8	-1.5	2.2	0.9	1.0	·	·	GRK2 CP2=-5.2;FAM quench CP2=107.0
Cc1cc(Cl)cc(C)c1OCCn1ccnc1	-3.4	-1.8	-5.7	-5.0	42.0*	·	·	GRK2 CP2=-23.5;FAM quench CP2=100.0
COc1ccc(S(=O)(=O)N2CCCCC2)cc1NC(=O)CCNC(=O)c1ccc(Cl)cc1	-0.2	-1.6	2.1	7.5	47.0*	0.3	103.5	GRK2 CP2=-7.5;FAM quench CP2=106.0
NC(=O)c1sc2nc3c(cc2c1N)CCCCCC3	7.4	-54.4	6.1	-4.1	75.0*	9.2	95.6
CN(CCOc1ccccc1)C(=O)CCc1nc2sc3c(c2c(=O)[nH]1)CCCC3	5.6	-26.9	-0.6	0.1	0.0	0.1	97.4
Cc1noc(C)c1COc1cccc(C(=O)NCc2cccc(Cl)c2)c1	2.0	-0.8	-6.0	-1.2	5.0	-2.6	99.6

High-throughput results deposited in PubChem BioAssay by several laboratories.
